An excerpt weighted towards active compounds, which were near 2.6% of everything screened.
SENP6 block: SENP6 protease inhibitors, primary screen, biochemical, luminescence, uHTS | Recombinant SENP6 catalytic domain, aminoluciferin luminescence | inhibition, % at 10 µM | hit rate 1.8% among 330,000 | AID 2599, 2010;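 active means inhibition above about 50% at the single tested dose, limit read from the data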;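 further: plate controls were DMSO wells with enzyme for no effect and DMSO wells lacking enzyme for full effect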
Platelet DG rel: inhibitors of platelet dense granule secretion, primary screen, cell-based, MLPCN, human platelets. human platelet-rich plasma, SFLLRN dense granule ATP release, luminescence. inhibition, %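 (compounds screened at 7.5 µM in platelet-rich plasma)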. hit rate 0.22% among 300,000;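 active means mean replicate score, as percent of positive control, at or above 50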
SENP8 block-1: SENP8 protease inhibitors, primary screen, biochemical, luminescence; purified SENP8, Z-RLRGG-aminoluciferin cleavage; hit rate 1.2% among 330,000; inhibition, % at 10 µM; Sentrin-specific protease 8 (Homo sapiens), Q96LD8; in the data active means inhibition above about 50%
SENP1 inh: human SENP1 catalytic domain inhibitors, primary screen, biochemical, FRET, uHTS | Sentrin-specific protease 1 (Homo sapiens), Q9P0U3 | recombinant SENP1 catalytic domain, CyPet-SUMO1-YPet FRET cleavage | hit rate 0.21% among 360,000 | inhibition, % at 10 µM;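 active means inhibition at least 30% at 10 µM, raw YFP signal under a set limit, fluorescence ratio 0.5 to 1.5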;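 further: 0% = enzyme with DMSO and 100% = no enzyme wells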
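Compound: 10 µM single point, 0.5% DMSO; Test system: hSENP1 catalytic domain, recombinant; Timing: 50 min reaction at room temperature; Technique: FRET, CFP and YFP emission; Control set: no-enzyme wells low, DMSO-plus-enzyme wells high control.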
SENP7 block: SENP7 protease inhibitors, primary screen, biochemical, luminescence, uHTS; Sentrin-specific protease 7 (Homo sapiens), Q9BQF6; recombinant SENP7, Z-RLRGG-aminoluciferin luminescence, 40 min; inhibition, % at 5 µM; hit rate 1.5% among 330,000;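 active means inhibition above about 50% at the single test dose, limit read from the data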;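 further: plate controls were DMSO with enzyme for no effect and no enzyme buffer wells for full effect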
Target sequence (Q9BQF6 706-1050 limits assumed): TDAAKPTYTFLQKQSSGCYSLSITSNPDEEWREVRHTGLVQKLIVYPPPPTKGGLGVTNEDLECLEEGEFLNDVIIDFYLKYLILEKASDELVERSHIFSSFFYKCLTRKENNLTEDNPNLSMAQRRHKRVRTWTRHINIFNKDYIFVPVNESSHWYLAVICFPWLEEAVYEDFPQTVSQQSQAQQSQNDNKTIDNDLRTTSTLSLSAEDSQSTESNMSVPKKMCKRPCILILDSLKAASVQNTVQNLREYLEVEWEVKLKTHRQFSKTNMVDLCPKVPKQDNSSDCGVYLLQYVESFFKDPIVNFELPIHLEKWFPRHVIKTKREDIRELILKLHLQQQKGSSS
SENP8 block-2: human SENP8 protease inhibitors, primary screen, biochemical, fluorescence, Nedd8 protein substrate, uHTS | inhibition, % at 20 µM | recombinant SENP8 | hit rate 0.64% among 360,000 | Sentrin-specific protease 8 (Homo sapiens), Q96LD8; in the data active means inhibition mostly above about 40%, no sharp cut-off; inactive means mostly below about 27%
SENP8 confirm: SENP8 protease inhibitors, retest, confirmation, biochemical, luminescence, single concentration; shares compounds with SENP7 block; Recombinant SENP8, Z-RLRGG-aminoluciferin luminescence, 60 min; inhibition, % at 12.5 µM; hit rate 40% among 6,200;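 active means mean inhibition across replicates above about 50%, limit read from the data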
SENP6 conf: SENP6 protease inhibitors, confirmation, biochemical, luminescence, single concentration; AID 488915, 2010; inhibition, % at 12.5 µM; shares compounds with SENP7 block; recombinant SENP6, Z-RLRGG-aminoluciferin luminescence; hit rate 58% among 6,200
SENP7 conf: SENP7 protease inhibitors, retest, confirmation, biochemical, luminescence, single concentration; AID 488917, 2010; inhibition, % at 12.5 µM; recombinant SENP7, Z-RLRGG-aminoluciferin luminescence, 40 min; shares compounds with SENP7 block; hit rate 69% among 6,200
Casp3 select: caspase-3 protease inhibitors, confirmation, selectivity assay for SENP inhibitor project, biochemical, single concentration; shares compounds with SENP7 block; purified caspase-3, Z-DEVD-aminoluciferin luminescence, 60 min; inhibition, % at 12.5 µM; hit rate 60% among 6,200;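 active means mean inhibition above about 50%, limit read from the data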;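 further: plate controls were enzyme with DMSO for no effect and wells without caspase-3 for full effect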
Target sequence (P42574 28-227 limits assumed): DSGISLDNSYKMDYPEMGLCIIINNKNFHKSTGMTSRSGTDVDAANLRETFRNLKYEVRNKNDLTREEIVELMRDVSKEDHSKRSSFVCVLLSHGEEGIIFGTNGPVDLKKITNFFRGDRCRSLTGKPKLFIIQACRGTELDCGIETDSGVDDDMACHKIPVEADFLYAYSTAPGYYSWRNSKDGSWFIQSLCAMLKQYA
SENP luc ctr: counter-screen for SENP inhibitors: luminescence interference; hit rate 39% among 6,200; shares compounds with SENP7 block; inhibition, % at 12.5 µM; AID 488919; Pre-incubated SENP8/Z-RLRGG-aminoluciferin, luciferase luminescence interference;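 active means mean inhibition above about 50% when retested at one dose, limit read from the data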;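 further: plate controls were DMSO wells with completed reaction for no effect and substrate without enzyme for full effect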
Starred values were filed as active, the others as inactive; . = not tested or not shown.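 How the source made its calls, unless noted: active means mean inhibition above about 50% in the one-dose retest (limit read from the data); inactive means the rest.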

SMILES	SENP6 block	Platelet DG rel	SENP8 block-1	SENP1 inh	SENP7 block	SENP8 block-2	SENP8 confirm	SENP6 conf	SENP7 conf	Casp3 select	SENP luc ctr
c1ccc(Nc2nc(-c3cccnc3)cs2)nc1	88.0*	21.2	54.5*	3.5	81.3*	3.7	16.7	35.0	87.5*	78.7*	16.4
CCCCCC(=O)N/N=C/c1ccc([N+](=O)[O-])o1	2.7	2.6	4.0	-7.4	0.2	27.9	.	.	.	.	.
N#Cc1c(N2CCCC2)nsc1-c1ccccc1	60.3*	.	41.8	-9.8	20.1	-24.1	29.8	33.9	25.4	44.5	51.9*
O=C(COC(=O)c1ccc([N+](=O)[O-])s1)NCc1ccccc1	72.7*	-3.7	62.1*	1.5	47.7	12.1	58.5*	72.5*	20.8	-1.3	-8.4
Nc1nc2ccccc2n1C(=O)c1ccccc1	95.8*	31.9	86.4*	-1.4	95.6*	6.9	69.6*	93.2*	100.5*	96.2*	41.1
N/C(=N\OCc1ccc([N+](=O)[O-])cc1)c1ccccn1	94.9*	62.6*	90.3*	.	95.5*	.	93.8*	93.6*	100.1*	95.3*	71.4*
Fc1ccc(/C=N/Nc2ccccn2)cc1	66.5*	5.6	45.9	0.7	64.2*	11.3	29.7	42.3	82.5*	56.5*	42.2
Nc1ccc2nc(-c3cccs3)[nH]c2c1	38.5	2.0	19.8	-33.1	0.2	-312.9	.	.	.	.	.
CCCC(=O)Nc1ccc(NC(=O)c2cc3ccccc3o2)c(OC)c1	29.5	4.0	2.3	-2.2	54.5*	-22.1	7.9	5.7	26.8	18.6	7.2
COc1ccc(C(=O)Nc2cc(OC)nc(OC)n2)cc1	87.1*	55.5*	73.9*	-0.7	82.8*	31.5	83.2*	83.1*	97.2*	92.1*	84.0*
CCOC(=O)C1(C)/C(=N/Nc2ccc(Cl)cc2)C(=O)C(=O)N1c1ccccc1 (stereo unspecified)	-0.9	-3.5	5.8	2.4	4.8	19.3	.	.	.	.	.
O=C(Nc1cccnc1Cl)C1=NN(c2ccccc2)C(=O)CC1	-20.1	-9.0	-16.3	1.4	-11.8	-2.9	.	.	.	.	.
Cc1cccc(OC(C)C(=O)NC2CCS(=O)(=O)C2)c1C (stereo unspecified)	3.9	-9.2	-12.7	0.8	-14.0	-6.7	.	.	.	.	.
Cn1cc(Cl)c(C(=O)OCC(=O)Nc2cccc(Cl)c2)n1	50.9*	0.4	-9.5	-1.0	-11.5	4.0	-0.6	6.9	3.8	4.9	0.0
COC(=O)C(=Cc1ccncc1)c1cccc2ccccc12	.	.	.	-0.4	.	-29.7	.	.	.	.	.
O=C(/C=C/c1ccccc1F)c1cccc([N+](=O)[O-])c1	-8.4	7.6	1.9	0.8	4.3	33.9	.	.	.	.	.
FC(F)Oc1ccc(C2N=C(c3ccccc3)NO2)cc1 (stereo unspecified)	61.9*	4.8	53.7*	-1.8	1.7	-19.7	17.0	28.1	23.7	17.9	13.8
COc1ccc(/C=C2\CCC(C3CCCC3)C2=O)cc1OC (stereo unspecified)	11.9	-4.1	-5.1	-7.3	0.8	17.2	.	.	.	.	.
CCNC(=S)NNC(=O)c1cc(-c2ccc(OCC)cc2)nc2ccccc12	93.5*	103.4*	93.8*	3.6	94.6*	-280.4	97.5*	98.2*	102.0*	97.7*	46.3
CCOc1ccc(NC(=O)CN2C(=O)NC(CCc3ccccc3)C2=O)cc1OCC (stereo unspecified)	67.5*	.	-6.8	-0.7	0.8	9.5	8.6	3.3	-2.9	-3.2	-8.1
Cc1cccc(N2CCN(Cc3cn(C)nc3-c3ccccc3F)CC2)n1	-3.5	-2.5	-10.8	-0.8	8.7	-18.4	.	.	.	.	.
Cc1cc(C=C2C(=O)c3ccccc3C2=O)c(C)n1C	66.2*	-6.6	56.5*	-29.6	2.9	18.3	9.7	36.6	71.9*	37.1	7.4
Nc1c(N(CCCO)C(=O)C2CCCCC2)c(=O)[nH]c(=O)n1Cc1ccccc1	-10.7	.	11.1	-2.8	4.2	-2.2	.	.	.	.	.
NNc1nc(C(F)(F)F)nc2ccccc12	-14.0	-5.3	-4.6	5.8	-5.0	-5.0	.	.	.	.	.
O=C1C[C@@H]2c3c(cccc3CN1Cc1ccccc1Br)C[C@@H](O)[C@H]2O	.	.	.	2.5	.	9.9	.	.	.	.	.
SMILES	SENP6 block	Platelet DG rel	SENP8 block-1	SENP1 inh	SENP7 block	SENP8 block-2	SENP8 confirm	SENP6 conf	SENP7 conf	Casp3 select	SENP luc ctr
O=C(CSc1nc(=O)n2ccccc2n1)N1CCN(c2ccccc2)CC1	-10.6	-30.1	-4.0	0.2	-9.2	-16.1	.	.	.	.	.
CCCCCCC(=O)Nc1ccc(S(=O)(=O)Nc2onc(C)c2C)cc1	-17.1	-18.2	-11.5	-0.3	-14.7	4.8	.	.	.	.	.
CC(C)(C)OC(=O)C[C@H]1C/C=C\C[C@@H](CC(=O)N[C@@H](CO)Cc2ccccc2)C(=O)NC[C@H](c2ccccc2)OC1=O	-21.5	.	-1.2	1.9	1.7	9.1	.	.	.	.	.
Cc1c(/C=C/C(=O)c2ccccc2O)cnn1C	63.1*	9.4	34.9	1.7	67.0*	19.1	15.6	55.3*	81.1*	49.0	13.1
O=C(Oc1ccccc1)c1ccc(COC(=O)c2cnccn2)cc1	94.0*	41.1	75.9*	2.1	88.8*	16.1	-21.7	79.7*	97.3*	87.4*	85.1*
Cn1cc(Cl)c(C(=O)Nc2nc3ccc(Cl)cc3s2)n1	68.2*	7.6	48.4	0.7	95.1*	-18.3	27.6	43.7	67.4*	55.0*	7.6

Source: PubChem BioAssay
